According to PMC9720105 (Redox Biology, 2022):
Each block holds one compound with its values, some of them ahead of it.

Key:
[1] = molecular target: recombinant KEAP1-Kelch domain (Homo sapiens, UniProt Q14145); assay: biochemical; type: binding; conditions: for reduction in KEAP1 binding affinity compared to inhibitor 2: HTRF biochemical assay
KEAP1 in HEK293T cells = KEAP1 in HEK293T cells (Homo sapiens, UniProt Q14145); assay: KEAP1 degradation in HEK293T cells; type: cell-based; conditions: HEK293T cells; for KEAP1 degradation efficiency: three lower concentrations, 5 and 24 h; for KEAP1 degradation / expression: 48 h
KEAP1 in HEK293T cells, sequence (Q14145 whole entry): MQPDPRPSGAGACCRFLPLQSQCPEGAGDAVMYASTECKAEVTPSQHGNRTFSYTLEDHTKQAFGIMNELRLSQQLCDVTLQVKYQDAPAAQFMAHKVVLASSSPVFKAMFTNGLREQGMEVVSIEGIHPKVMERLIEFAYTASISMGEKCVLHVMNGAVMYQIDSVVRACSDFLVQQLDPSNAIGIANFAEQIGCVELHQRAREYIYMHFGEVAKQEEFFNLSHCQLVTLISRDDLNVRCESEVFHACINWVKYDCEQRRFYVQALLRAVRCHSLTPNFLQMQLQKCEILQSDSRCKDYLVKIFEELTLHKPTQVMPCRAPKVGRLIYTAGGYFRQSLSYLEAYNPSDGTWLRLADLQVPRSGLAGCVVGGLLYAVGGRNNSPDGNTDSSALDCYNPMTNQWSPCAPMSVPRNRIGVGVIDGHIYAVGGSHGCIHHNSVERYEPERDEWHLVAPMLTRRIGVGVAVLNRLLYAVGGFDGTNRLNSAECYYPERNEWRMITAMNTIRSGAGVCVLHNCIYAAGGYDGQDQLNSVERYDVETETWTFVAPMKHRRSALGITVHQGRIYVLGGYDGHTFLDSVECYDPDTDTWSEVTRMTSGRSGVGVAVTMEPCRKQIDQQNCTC

KEAP1 in HCA7 cells = KEAP1 in HCA7 cells (Homo sapiens, UniProt Q14145); assay: KEAP1 degradation in HCA7 cells; type: cell-based; conditions: 48 h
KEAP1 in HCA7 cells, sequence (Q14145 whole entry): as above
Procedure, shortened: (§1)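 HEK293T, HCA7 and A549 cells were grown in DMEM with 10% FBS and pen/strep; BEAS-2B in LHC-9 with pen/strep; all at 37 °C, 10% CO₂. Cells were exposed to test compound for 48 h, lysed, run on 4–12% SDS-PAGE and transferred to nitrocellulose. Blocking was 5% skim milk for 1 h at RT. Probes were anti-KEAP1, CRBN, NQO1 or HO-1, with HRP anti-β-actin loading control and HRP secondaries. Blots represent 3 independent experiments.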

[2] = tested on: NRF2 downstream targets, NQO1 and HO-1; assay: NQO1 and HO-1 protein levels in HEK293T and HCA7 cell lines; type: cell-based; conditions: 48 h
Procedure, shortened: as §1

recombinant KEAP1-Kelch domain, sequence (Q14145 312-624): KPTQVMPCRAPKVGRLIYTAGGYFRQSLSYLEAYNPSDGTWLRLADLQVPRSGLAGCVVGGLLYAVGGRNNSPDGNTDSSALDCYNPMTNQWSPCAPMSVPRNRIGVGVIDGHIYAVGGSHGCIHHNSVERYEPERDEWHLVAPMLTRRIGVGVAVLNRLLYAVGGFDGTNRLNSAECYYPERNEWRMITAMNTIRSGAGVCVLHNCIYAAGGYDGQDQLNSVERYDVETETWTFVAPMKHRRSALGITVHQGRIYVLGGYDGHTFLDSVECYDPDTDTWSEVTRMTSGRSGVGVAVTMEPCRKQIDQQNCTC

SMILES: Cc1ccc(C(CC(=O)O)c2cc(OCCCCNC(=O)COc3cccc4c3C(=O)N(C3CCC(=O)NC3=O)C4=O)c3c(c2)nnn3C)cc1CN1C[C@@H](C)Oc2ccccc2S1(=O)=O (stereo partly drawn) [Compound 8, 3-(7-(4-(2-((2-(2,6-Dioxopiperidin-3-yl)-1,3-dioxoisoindolin-4-yl)oxy)acetamido)butoxy)-1-methyl-1H-benzo[d][1,2,3]triazol-5-yl)-3-(4-methyl-3-(((R)-4-methyl-1,1-dioxido-3,4-dihydro-2H-benzo[b][1,4,5]oxathiazepin-2-yl)methyl)phenyl)propanoic acid]
IC50 [1]: 66 nM | KEAP1 degradation at longer time points (KEAP1 in HEK293T cells; 48 h and 72 h, comparison of 8 and 14): less effective at longer time points of 48 h and 72 h | KEAP1 degradation efficiency (KEAP1 in HEK293T cells): most efficient at degrading KEAP1

IC50 [1]: 150 nM
SMILES: Cc1ccc(C(CC(=O)O)c2cc(OCCNc3cccc4c3C(=O)N(C3CCC(=O)NC3=O)C4=O)c3c(c2)nnn3C)cc1CN1C[C@@H](C)Oc2ccccc2S1(=O)=O (stereo partly drawn) [Compound 3, 3-(7-(2-((2-(2,6-Dioxopiperidin-3-yl)-1,3-dioxoisoindolin-4-yl)amino)ethoxy)-1-methyl-1H-benzo[d][1,2,3]triazol-5-yl)-3-(4-methyl-3-(((R)-4-methyl-1,1-dioxido-3,4-dihydro-2H-benzo[b][1,4,5]oxathiazepin-2-yl)methyl)phenyl)propanoic acid]

KEAP1 degradation / expression (KEAP1 in HEK293T cells): no impact | KEAP1 degradation / expression (KEAP1 in HCA7 cells): no impact
SMILES: COc1cc(C(CC(=O)OC(C)(C)C)c2ccc(C)c(CN3C[C@@H](C)Oc4ccccc4S3(=O)=O)c2)cc2nnn(C)c12 (stereo partly drawn) [Compound 17, tert-Butyl 3-(7-methoxy-1-methyl-1H-benzo[d][1,2,3]triazol-5-yl)-3-(4-methyl-3-(((R)-4-methyl-1,1-dioxido-3,4-dihydro-2H-benzo[b][1,4,5]oxathiazepin-2-yl)methyl)phenyl)propanoate]
HO-1 protein expression [2]: no impact | NQO1 protein expression [2]: no impact

IC50 [1]: 267 nM | reduction in KEAP1 binding affinity compared to inhibitor 2 [1]: greater than 3 fold
SMILES: Cc1ccc(C(CC(=O)O)c2cc(OCCCNc3cccc4c3C(=O)N(C3CCC(=O)NC3=O)C4=O)c3c(c2)nnn3C)cc1CN1C[C@@H](C)Oc2ccccc2S1(=O)=O (stereo partly drawn) [Compound 4, 3-(7-(3-((2-(2,6-Dioxopiperidin-3-yl)-1,3-dioxoisoindolin-4-yl)amino)propoxy)-1-methyl-1H-benzo[d][1,2,3]triazol-5-yl)-3-(4-methyl-3-(((R)-4-methyl-1,1-dioxido-3,4-dihydro-2H-benzo[b][1,4,5]oxathiazepin-2-yl)methyl)phenyl)propanoic acid]

SMILES: Cc1ccc(C(CC(=O)O)c2cc(OCCCCCCCNc3cccc4c3C(=O)N(C3CCC(=O)N(C)C3=O)C4=O)c3c(c2)nnn3C)cc1CN1C[C@@H](C)Oc2ccccc2S1(=O)=O (stereo partly drawn) [Compound 15, 3-(4-Methyl-3-(((R)-4-methyl-1,1-dioxido-3,4-dihydro-2H-benzo[b][1,4,5]oxathiazepin-2-yl)methyl)phenyl)-3-(1-methyl-7-((7-((2-(1-methyl-2,6-dioxopiperidin-3-yl)-1,3-dioxoisoindolin-4-yl)amino)heptyl)oxy)-1H-benzo[d][1,2,3]triazol-5-yl)propanoic acid]
HO-1 protein expression [2]: but not HO-1 | NQO1 protein expression [2]: upregulated

KEAP1 degradation / expression (KEAP1 in HEK293T cells): no impact | KEAP1 degradation / expression (KEAP1 in HCA7 cells): no impact
SMILES: Cc1ccc(C(CC(=O)OC(C)(C)C)c2cc(OCCCCCCCNc3cccc4c3C(=O)N(C3CCC(=O)NC3=O)C4=O)c3c(c2)nnn3C)cc1CN1C[C@@H](C)Oc2ccccc2S1(=O)=O (stereo partly drawn) [Compound 16, tert-Butyl 3-(7-((7-((2-(2,6-Dioxopiperidin-3-yl)-1,3-dioxoisoindolin-4-yl)amino)heptyl)oxy)-1-methyl-1H-benzo[d][1,2,3]triazol-5-yl)-3-(4-methyl-3-(((R)-4-methyl-1,1-dioxido-3,4-dihydro-2H-benzo[b][1,4,5]oxathiazepin-2-yl)methyl)phenyl)propanoate]
HO-1 protein expression [2]: no impact | NQO1 protein expression [2]: no impact

IC50 [1]: 120 nM
SMILES: Cc1ccc(C(CC(=O)O)c2cc(OCCOCCOCCNc3cccc4c3C(=O)N(C3CCC(=O)NC3=O)C4=O)c3c(c2)nnn3C)cc1CN1C[C@@H](C)Oc2ccccc2S1(=O)=O (stereo partly drawn) [Compound 11, 3-(7-(2-(2-(2-((2-(2,6-Dioxopiperidin-3-yl)-1,3-dioxoisoindolin-4-yl)amino)ethoxy)ethoxy)ethoxy)-1-methyl-1H-benzo[d][1,2,3]triazol-5-yl)-3-(4-methyl-3-(((R)-4-methyl-1,1-dioxido-3,4-dihydro-2H-benzo[b][1,4,5]oxathiazepin-2-yl)methyl)phenyl)propanoic acid]

reduction in KEAP1 binding affinity compared to inhibitor 2 [1]: greater than 3 fold
SMILES: Cc1ccc(C(CC(=O)O)c2cc(OC(=O)CCCOc3cccc4c3C(=O)N(C3CCC(=O)NC3=O)C4=O)c3c(c2)nnn3C)cc1CN1C[C@@H](C)Oc2ccccc2S1(=O)=O (stereo partly drawn) [Compound 5, 3-(7-((4-((2-(2,6-Dioxopiperidin-3-yl)-1,3-dioxoisoindolin-4-yl)oxy)butanoyl)oxy)-1-methyl-1H-benzo[d][1,2,3]triazol-5-yl)-3-(4-methyl-3-(((R)-4-methyl-1,1-dioxido-3,4-dihydro-2H-benzo[b][1,4,5]oxathiazepin-2-yl)methyl)phenyl)propanoic acid]

IC50 [1]: 127 nM | KEAP1 degradation efficiency (KEAP1 in HEK293T cells): most efficient at degrading KEAP1
SMILES: Cc1ccc(C(CC(=O)O)c2cc(OCCCCCCNC(=O)COc3cccc4c3C(=O)N(C3CCC(=O)NC3=O)C4=O)c3c(c2)nnn3C)cc1CN1C[C@@H](C)Oc2ccccc2S1(=O)=O (stereo partly drawn) [Compound 10, 3-(7-((6-(2-((2-(2,6-Dioxopiperidin-3-yl)-1,3-dioxoisoindolin-4-yl)oxy)acetamido)hexyl)oxy)-1-methyl-1H-benzo[d][1,2,3]triazol-5-yl)-3-(4-methyl-3-(((R)-4-methyl-1,1-dioxido-3,4-dihydro-2H-benzo[b][1,4,5]oxathiazepin-2-yl)methyl)phenyl)propanoic acid]

IC50 [1]: 86 nM
SMILES: Cc1ccc(C(CC(=O)O)c2cc(OCCCCCNC(=O)COc3cccc4c3C(=O)N(C3CCC(=O)NC3=O)C4=O)c3c(c2)nnn3C)cc1CN1C[C@@H](C)Oc2ccccc2S1(=O)=O (stereo partly drawn) [Compound 9, 3-(7-((5-(2-((2-(2,6-Dioxopiperidin-3-yl)-1,3-dioxoisoindolin-4-yl)oxy)acetamido)pentyl)oxy)-1-methyl-1H-benzo[d][1,2,3]triazol-5-yl)-3-(4-methyl-3-(((R)-4-methyl-1,1-dioxido-3,4-dihydro-2H-benzo[b][1,4,5]oxathiazepin-2-yl)methyl)phenyl)propanoic acid]

IC50 [1]: 563 nM | reduction in KEAP1 binding affinity compared to inhibitor 2 [1]: greater than 3 fold
SMILES: Cc1ccc(C(CC(=O)O)c2cc(OCCOCCOCCNC(=O)COc3cccc4c3C(=O)N(C3CCC(=O)NC3=O)C4=O)c3c(c2)nnn3C)cc1CN1C[C@@H](C)Oc2ccccc2S1(=O)=O (stereo partly drawn) [Compound 12, 3-(7-(2-(2-(2-(2-((2-(2,6-Dioxopiperidin-3-yl)-1,3-dioxoisoindolin-4-yl)oxy)acetamido)ethoxy)ethoxy)ethoxy)-1-methyl-1H-benzo[d][1,2,3]triazol-5-yl)-3-(4-methyl-3-(((R)-4-methyl-1,1-dioxido-3,4-dihydro-2H-benzo[b][1,4,5]oxathiazepin-2-yl)methyl)phenyl)propanoic acid]

IC50 [1]: 143 nM
SMILES: Cc1ccc(C(CC(=O)O)c2cc(OCCCNC(=O)COc3cccc4c3C(=O)N(C3CCC(=O)NC3=O)C4=O)c3c(c2)nnn3C)cc1CN1C[C@@H](C)Oc2ccccc2S1(=O)=O (stereo partly drawn) [Compound 7, 3-(7-(3-(2-((2-(2,6-Dioxopiperidin-3-yl)-1,3-dioxoisoindolin-4-yl)oxy)acetamido)propoxy)-1-methyl-1H-benzo[d][1,2,3]triazol-5-yl)-3-(4-methyl-3-(((R)-4-methyl-1,1-dioxido-3,4-dihydro-2H-benzo[b][1,4,5]oxathiazepin-2-yl)methyl)phenyl)propanoic acid]

SMILES: C[S+]([O-])CCCCN=C=S (stereo not drawn) [sulforaphane, reference compound]
HO-1 protein expression [2]: but not HO-1 | NQO1 protein expression [2]: upregulated

IC50 [1]: 147 nM
SMILES: Cc1ccc(C(CC(=O)O)c2cc(OCCNC(=O)COc3cccc4c3C(=O)N(C3CCC(=O)NC3=O)C4=O)c3c(c2)nnn3C)cc1CN1C[C@@H](C)Oc2ccccc2S1(=O)=O (stereo partly drawn) [Compound 6, 3-(7-(2-(2-((2-(2,6-Dioxopiperidin-3-yl)-1,3-dioxoisoindolin-4-yl)oxy)acetamido)ethoxy)-1-methyl-1H-benzo[d][1,2,3]triazol-5-yl)-3-(4-methyl-3-(((R)-4-methyl-1,1-dioxido-3,4-dihydro-2H-benzo[b][1,4,5]oxathiazepin-2-yl)methyl)phenyl)propanoic acid]
